Consider eight compounds from ChEMBL document CHEMBL2321845, “Discovery of 4-Aryl-2-benzoyl-imidazoles as tubulin polymerization inhibitor with potent antiproliferative properties” (J Med Chem, 2013).

pIC50: −log10 of the molar value. The source made the active and inactive calls. The rule behind the calls is not given here. Some results are limits rather than exact numbers.

Tubulin (Sus scrofa), sequence (P02550 whole entry, looked up): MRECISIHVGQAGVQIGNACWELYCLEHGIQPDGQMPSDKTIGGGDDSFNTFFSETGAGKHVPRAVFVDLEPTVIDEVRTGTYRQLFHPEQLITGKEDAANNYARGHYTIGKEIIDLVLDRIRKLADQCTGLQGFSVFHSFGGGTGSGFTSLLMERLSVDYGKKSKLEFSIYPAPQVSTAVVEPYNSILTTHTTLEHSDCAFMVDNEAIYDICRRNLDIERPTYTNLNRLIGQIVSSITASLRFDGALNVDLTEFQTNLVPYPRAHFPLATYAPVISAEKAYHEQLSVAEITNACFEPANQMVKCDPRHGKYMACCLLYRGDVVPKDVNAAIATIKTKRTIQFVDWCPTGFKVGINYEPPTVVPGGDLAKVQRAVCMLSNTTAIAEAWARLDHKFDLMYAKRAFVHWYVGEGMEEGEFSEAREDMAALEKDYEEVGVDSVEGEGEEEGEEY
Tubulin (Sus scrofa), sequence (P02554 whole entry, looked up): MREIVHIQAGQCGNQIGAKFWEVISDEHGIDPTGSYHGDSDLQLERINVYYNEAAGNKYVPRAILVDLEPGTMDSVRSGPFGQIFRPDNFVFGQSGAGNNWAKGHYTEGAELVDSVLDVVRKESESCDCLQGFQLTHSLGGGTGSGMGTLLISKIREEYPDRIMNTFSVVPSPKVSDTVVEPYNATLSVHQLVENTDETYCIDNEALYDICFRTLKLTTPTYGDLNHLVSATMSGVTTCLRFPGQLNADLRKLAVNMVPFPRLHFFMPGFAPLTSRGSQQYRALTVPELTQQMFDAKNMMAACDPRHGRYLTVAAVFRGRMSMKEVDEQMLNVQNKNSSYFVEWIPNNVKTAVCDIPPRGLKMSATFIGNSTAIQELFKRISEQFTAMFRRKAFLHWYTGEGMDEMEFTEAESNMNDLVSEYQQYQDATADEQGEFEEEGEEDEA

For the first test, the system named is LNCaP. Briefly: Cytotoxicity against human LNCAP cells assessed as growth inhibition after 96 hrs by SRB assay.
Conditions: not given
In kind it is functional, cell-based. In short, it runs like this: (§1)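 Plated at 1000–5000 cells/well depending on growth rate and treated with graded compound concentrations for 96 h, three to five replicates. Cell number was measured by SRB: 10% TCA fixation, 0.4% SRB staining, absorbance at 540 nm. IC50 relative to untreated control came from a nonlinear regression fit.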
(In general: In SRB staining, fixed cells bind dye roughly in proportion to their protein.)
With `COc1ccc(C(=O)c2nc(-c3ccc(OC)cc3)c[nH]2)cc1`, the pIC50 – broadly, the IC50 on a negative log10 scale, so that one unit is a factor of ten – was 5.19.
Regarding `COc1cc(C(=O)c2nc(-c3ccc(F)cc3)c[nH]2)cc(OC)c1OC`, the negative-log IC50 (pIC50) is 6.94.
On the same count and under the same terms, next, `CCCn1cc(-c2ccccc2)nc1C(=O)c1cc(OC)c(OC)c(OC)c1`: 7.31; `O=C(c1ccc(F)cc1)c1nc(-c2ccc(F)cc2)c[nH]1`: less than 4.30.
Take `COc1cc(C(=O)c2nc(-c3ccccc3)cn2Cc2ccccc2)cc(OC)c1OC`: the pIC50 was 7.18.
Same read-out and setting: next, `O=C(c1ccc(Br)cc1)c1nc(-c2ccc(Br)cc2)c[nH]1`: 4.77.

The subject of the next test is PC-3. The test is described as follows: Cytotoxicity against human PC3 cells assessed as growth inhibition after 96 hrs by SRB assay. In kind it is functional, cell-based. Particulars: PC-3, 96 h. In short, it runs like this:
as §1
`COc1cc(C(=O)c2nc(-c3ccccc3)cn2C)cc(OC)c1OC`: the negative logarithm of the IC50 (pIC50) was 7.80.
Same read-out and setting: to `COc1ccc(C(=O)c2nc(-c3ccc(OC)cc3)c[nH]2)cc1` belongs 4.63.
On to `COc1cc(C(=O)c2nc(-c3ccc(F)cc3)c[nH]2)cc(OC)c1OC`, for which the negative-log IC50 (pIC50) was 6.71.
As to `CCCn1cc(-c2ccccc2)nc1C(=O)c1cc(OC)c(OC)c(OC)c1`, the negative-log IC50 (pIC50) was 7.59.
On the same count and under the same terms, to `CCc1ccc(-c2nc(C(=O)c3cc(OC)c(OC)c(OC)c3)c[nH]2)cc1` belongs 7.89; to `O=C(c1ccc(F)cc1)c1nc(-c2ccc(F)cc2)c[nH]1`, less than 4.30.
Take `COc1cc(C(=O)c2nc(-c3ccccc3)cn2Cc2ccccc2)cc(OC)c1OC`: the pIC50 is 7.14.
For `O=C(c1ccc(Br)cc1)c1nc(-c2ccc(Br)cc2)c[nH]1`, the pIC50 was 4.72.

The next test has as its system PPC-1. The test is described as follows: Cytotoxicity against human PPC1 cells assessed as growth inhibition after 96 hrs by SRB assay. It is filed as functional, cell-based. Particulars: PPC-1, 96 h. In short, it runs like this: as §1
In the case of `COc1cc(C(=O)c2nc(-c3ccccc3)cn2C)cc(OC)c1OC`, the pIC50 is 7.89.
For the compound `COc1ccc(C(=O)c2nc(-c3ccc(OC)cc3)c[nH]2)cc1`, the pIC50 is 4.42.
The same measure, in the same setting: next, `COc1cc(C(=O)c2nc(-c3ccc(F)cc3)c[nH]2)cc(OC)c1OC`: 6.87.
Same read-out and setting: next, `CCCn1cc(-c2ccccc2)nc1C(=O)c1cc(OC)c(OC)c(OC)c1`: 8.00; `CCc1ccc(-c2nc(C(=O)c3cc(OC)c(OC)c(OC)c3)c[nH]2)cc1`: 7.82; `O=C(c1ccc(F)cc1)c1nc(-c2ccc(F)cc2)c[nH]1`: less than 4.30.
In the case of `COc1cc(C(=O)c2nc(-c3ccccc3)cn2Cc2ccccc2)cc(OC)c1OC`, the negative-log IC50 (pIC50) was 7.11.
Still for that read-out and setting: to `O=C(c1ccc(Br)cc1)c1nc(-c2ccc(Br)cc2)c[nH]1` belongs 4.88.

The next test deals with DU-145. Briefly: Cytotoxicity against human DU145 cells assessed as growth inhibition after 96 hrs by SRB assay. In kind it is functional, cell-based. Particulars: Homo sapiens, DU-145, 96 h.
As for `COc1cc(C(=O)c2nc(-c3ccccc3)cn2C)cc(OC)c1OC`, the negative logarithm of the IC50 (pIC50) was 7.59.
`COc1ccc(C(=O)c2nc(-c3ccc(OC)cc3)c[nH]2)cc1`: the pIC50 is 5.01.
Regarding `COc1cc(C(=O)c2nc(-c3ccc(F)cc3)c[nH]2)cc(OC)c1OC`, the pIC50 was 6.45.
Still for that read-out and setting: next, `CCCn1cc(-c2ccccc2)nc1C(=O)c1cc(OC)c(OC)c(OC)c1`: 7.14; `CCc1ccc(-c2nc(C(=O)c3cc(OC)c(OC)c(OC)c3)c[nH]2)cc1`: 7.60.
Still for that read-out and setting: to `O=C(c1ccc(F)cc1)c1nc(-c2ccc(F)cc2)c[nH]1` belongs less than 4.30.
As to `COc1cc(C(=O)c2nc(-c3ccccc3)cn2Cc2ccccc2)cc(OC)c1OC`, the pIC50 was 6.80.
For `O=C(c1ccc(Br)cc1)c1nc(-c2ccc(Br)cc2)c[nH]1`, the pIC50 is 4.59.

Another test deals with A-375. Briefly: Cytotoxicity against human A375 cells assessed as growth inhibition after 48 hrs by SRB assay. It is filed as functional, cell-based. The following applies: A-375, 48 h. In short, it runs like this: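 Melanoma cells from ATCC, grown in DMEM with 10% FBS at 37°C under 5% CO2. Seeded at 1000–5000 cells/well according to growth rate and exposed to a range of compound concentrations for 48 h, in three to five replicates. Cells were fixed with 10% TCA, stained with 0.4% SRB and read at 540 nm.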
Turning to `COc1cc(C(=O)c2nc(-c3ccccc3)cn2C)cc(OC)c1OC`, the pIC50 was 8.05.
The same measure, in the same setting: to `COc1ccc(C(=O)c2nc(-c3ccc(OC)cc3)c[nH]2)cc1` belongs less than 4.30; to `COc1cc(C(=O)c2nc(-c3ccc(F)cc3)c[nH]2)cc(OC)c1OC`, 6.71.
The same measure, in the same setting: next, `CCCn1cc(-c2ccccc2)nc1C(=O)c1cc(OC)c(OC)c(OC)c1`: 7.38; `CCc1ccc(-c2nc(C(=O)c3cc(OC)c(OC)c(OC)c3)c[nH]2)cc1`: 7.85; `O=C(c1ccc(F)cc1)c1nc(-c2ccc(F)cc2)c[nH]1`: less than 4.30.
As to `COc1cc(C(=O)c2nc(-c3ccccc3)cn2Cc2ccccc2)cc(OC)c1OC`, the pIC50 is 6.98.
On the same count and under the same terms, next, `O=C(c1ccc(Br)cc1)c1nc(-c2ccc(Br)cc2)c[nH]1`: 4.60.

Another test deals with MDA-MB-435. Briefly: Cytotoxicity against human MDA-MB-435 cells assessed as growth inhibition after 48 hrs by SRB assay. In kind it is functional, cell-based. The following applies: MDA-MB-435, 48 h.
`COc1cc(C(=O)c2nc(-c3ccccc3)cn2C)cc(OC)c1OC`: the negative-log IC50 (pIC50) is 7.80.
On the same count and under the same terms, to `COc1ccc(C(=O)c2nc(-c3ccc(OC)cc3)c[nH]2)cc1` belongs less than 4.30; to `COc1cc(C(=O)c2nc(-c3ccc(F)cc3)c[nH]2)cc(OC)c1OC`, 6.49.
Same read-out and setting: next, `CCCn1cc(-c2ccccc2)nc1C(=O)c1cc(OC)c(OC)c(OC)c1`: 7.43; `CCc1ccc(-c2nc(C(=O)c3cc(OC)c(OC)c(OC)c3)c[nH]2)cc1`: 7.60.
As to `O=C(c1ccc(F)cc1)c1nc(-c2ccc(F)cc2)c[nH]1`, the negative logarithm of the IC50 (pIC50) is less than 4.30.
On the same count and under the same terms, to `COc1cc(C(=O)c2nc(-c3ccccc3)cn2Cc2ccccc2)cc(OC)c1OC` belongs 7.03; to `O=C(c1ccc(Br)cc1)c1nc(-c2ccc(Br)cc2)c[nH]1`, 4.84.

System in a further test: not listed separately
Briefly: Cytotoxicity against human MDA-MB-435/LCC6MDR1 cells assessed as growth inhibition after 48 hrs by SRB assay. It is filed as functional, cell-based, MDA-MB-435/LCC6 MDR1. The following applies: Homo sapiens, MDA-MB-435/LCC6 MDR1, 48 h.
`COc1cc(C(=O)c2nc(-c3ccccc3)cn2C)cc(OC)c1OC`: the pIC50 was 7.74.
On the same count and under the same terms, to `COc1ccc(C(=O)c2nc(-c3ccc(OC)cc3)c[nH]2)cc1` belongs less than 4.30; to `COc1cc(C(=O)c2nc(-c3ccc(F)cc3)c[nH]2)cc(OC)c1OC`, 6.58; to `CCCn1cc(-c2ccccc2)nc1C(=O)c1cc(OC)c(OC)c(OC)c1`, 7.36.
Same read-out and setting: next, `CCc1ccc(-c2nc(C(=O)c3cc(OC)c(OC)c(OC)c3)c[nH]2)cc1`: 7.57; `O=C(c1ccc(F)cc1)c1nc(-c2ccc(F)cc2)c[nH]1`: less than 4.30; `COc1cc(C(=O)c2nc(-c3ccccc3)cn2Cc2ccccc2)cc(OC)c1OC`: 6.81.
As to `O=C(c1ccc(Br)cc1)c1nc(-c2ccc(Br)cc2)c[nH]1`, the pIC50 is 4.75.

System in a further test: not listed separately
Briefly: Cytotoxicity against human WM164 cells assessed as growth inhibition after 48 hrs by SRB assay. In kind it is functional, cell-based. The following applies: WM164, 48 h. In short, it runs like this: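 Melanoma cells from ATCC, grown in DMEM with 10% FBS at 37°C under 5% CO2. Seeded at 1000–5000 cells/well according to growth rate and exposed to a range of compound concentrations for 48 h, in three to five replicates. Cells were fixed with 10% TCA, stained with 0.4% SRB and read at 540 nm. IC50 (50% growth inhibition versus untreated control) was taken from nonlinear regression of % survival against concentration.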
`COc1cc(C(=O)c2nc(-c3ccccc3)cn2C)cc(OC)c1OC`: the negative logarithm of the IC50 (pIC50) is 7.48.
Same read-out and setting: to `COc1ccc(C(=O)c2nc(-c3ccc(OC)cc3)c[nH]2)cc1` belongs less than 4.30; to `COc1cc(C(=O)c2nc(-c3ccc(F)cc3)c[nH]2)cc(OC)c1OC`, 6.53.
For the compound `CCCn1cc(-c2ccccc2)nc1C(=O)c1cc(OC)c(OC)c(OC)c1`, the pIC50 was 7.85.
On to `O=C(c1ccc(F)cc1)c1nc(-c2ccc(F)cc2)c[nH]1`, for which the pIC50 is less than 4.30.
For `COc1cc(C(=O)c2nc(-c3ccccc3)cn2Cc2ccccc2)cc(OC)c1OC`, the pIC50 was 7.47.
For `O=C(c1ccc(Br)cc1)c1nc(-c2ccc(Br)cc2)c[nH]1`, the negative logarithm of the IC50 (pIC50) is 4.58.

The test system of another test is PC-3. The test is described as follows: Cell cycle arrest in human PC3 cells assessed as accumulation at G2/M phase after 24 hrs by propidium iodide staining based FACS analysis (reference value: 18%). It is filed as functional.
Conditions: not given
Background: In flow cytometry, cells or beads pass a laser one at a time.
As to `COc1cc(C(=O)c2nc(-c3ccccc3)cn2C)cc(OC)c1OC`, the Activity result was “Dose-dependent effect”.
With `CCc1ccc(-c2nc(C(=O)c3cc(OC)c(OC)c(OC)c3)c[nH]2)cc1`, the Activity entry is “Dose-dependent effect”.

Still in this test, the particulars now being: record 2.
With `COc1cc(C(=O)c2nc(-c3ccccc3)cn2C)cc(OC)c1OC`, the Activity result is “<=70%”.
The same measure, in the same setting: next, `CCc1ccc(-c2nc(C(=O)c3cc(OC)c(OC)c(OC)c3)c[nH]2)cc1`: “<=70%”.

Another test concerns the target Tubulin (Sus scrofa) (UniProt P02554+P02550). The test is described as follows: Inhibition of pig brain tubulin polymerization measured every 1 min for 40 mins by microplate reader analysis.
Conditions: not given
The essentials: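 Polymerization was followed with a fluorescence-enhanced tubulin polymerization assay kit.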
`COc1cc(C(=O)c2nc(-c3ccccc3)cn2C)cc(OC)c1OC`: the inhibition result is “Active”.
